Reference: ChEMBL document CHEMBL2321666, “Discovery of a Series of Thiazole Derivatives as Novel Inhibitors of Metastatic Cancer Cell Migration and Invasion” (ACS Med Chem Lett, 2013)
Active and inactive are the calls of the source. The rule behind the calls is not given here.

Assays:
MDA-MB-231 [1] = assay: Inhibition of cell migration in human MDA-MB-231 cells assessed as total number of cells at 10 uM after 24 hrs by transwell migration assay relative to control; values are per cent of control; details: MDA-MB-231, 24 h
HeLa [2] = assay: Inhibition of cell migration in human HeLa cells assessed as total number of cells at 10 uM after 24 hrs by transwell migration assay relative to control; assay type: functional
MDA-MB-231 [3] = assay: Cytotoxicity against human MDA-MB-231 cells assessed as colony formation at 10 uM after 2 weeks relative to control; assay type: cell-based; details: mda-mb-231, 336 h
Summary of the method: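 Clonogenic assay: MDA-MB-231 cells grown for 14 days in six-well plates with or without 10 μM compound. Colony formation expressed as % of DMSO vehicle control.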

HeLa [4] = assay: Cytotoxicity against human HeLa cells assessed as colony formation at 10 uM after 2 weeks relative to control; assay type: cell-based; details: 336 h
MDA-MB-231 [5] = assay: Inhibition of cell invasion in human MDA-MB-231 cells assessed as total number of cells at 10 uM after 24 hrs by matrigel invasion assay relative to control; assay type: functional; details: MDA-MB-231, 24 h
MDA-MB-231 [6] = assay: Inhibition of cell migration in human MDA-MB-231 cells assessed as total number of cells after 24 hrs by transwell migration assay; assay type: functional, cell-based; details: for IC50: MDA-MB-231, 24 h
Summary of the method: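 Dose-response transwell migration in MDA-MB-231 cells: 2.5 × 10^4 cells in serum-free upper chamber, 5% FBS in the lower chamber.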

A549 = assay: Inhibition of cell migration in human A549 cells assessed as total number of cells at 10 uM after 24 hrs by transwell migration assay relative to control; assay type: functional; details: A549, 24 h
MDA-MB-231 [7] = assay: Reduction of fascin localization in actin-rich membrane protrusion in human MDA-MB-231 cells at 10 uM by immuno fluorescence microscopic analysis; assay type: functional, cell-based
MDA-MB-231 [8] = assay: Inhibition of serum-induced actin-rich membrane protrusion in human MDA-MB-231 cells assessed as reduction of f-actin intensity at 10 uM after overnight incubation by fluorescent microscopic analysis; assay type: functional
Summary of the method: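 MDA-MB-231 cells serum-starved with or without 10 μM compound, then serum-stimulated for 2 h to induce actin-rich membrane protrusions. F-actin was stained and imaged by fluorescence microscopy, and f-actin intensity was quantified against DMSO-treated cells.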

Structure (SMILES) | level, % of control at 10 µM (MDA-MB-231 [1]) [%] | Activity (MDA-MB-231 [3]) [%] | also measured
CCCCCCCCCCCC(=O)Nc1nc(-c2ccccc2)cs1 | 28.3 | 71.5 | inhibition at 10 µM (HeLa [2]): 60%; Activity (HeLa [4]): Non-toxic; inhibition at 10 µM (MDA-MB-231 [5]): 40%; IC50 (MDA-MB-231 [6]): 1.01 µM
Cc1ccc(-c2csc(N(C)C(=O)c3cccs3)n2)c(C)c1 | 72.2 | 97.7 | –
CCN(C(=O)c1ccco1)c1nc(-c2ccccc2)cs1 | 54.5 | 96.5 | –
Cn1c(-c2ccccc2)cs/c1=N/C(=O)c1ccccc1 | 13 | 25.2 | inhibition at 10 µM (HeLa [2]): 60%; Activity (HeLa [4]): Toxic; inhibition at 10 µM (MDA-MB-231 [5]): 40%; IC50 (MDA-MB-231 [6]): 0.189 µM
CN(C(=O)c1ccc(Br)cc1)c1nc(-c2ccccc2)cs1 | 78.2 | 107.7 | –
CCn1c(-c2ccccc2)cs/c1=N/C(=O)c1cccs1 | 32.1 | 97.7 | inhibition at 10 µM (HeLa [2]): 60%; Activity (HeLa [4]): 45%; inhibition at 10 µM (MDA-MB-231 [5]): 40%; IC50 (MDA-MB-231 [6]): 2.08 µM
CN(C(=O)C1CCCCC1)c1nc(-c2ccccc2)cs1 | 72.7 | 97.5 | –
Cn1c(-c2ccccc2)cs/c1=N/C(=O)c1cccs1 | 43.3 | 85 | –
O=C(Nc1nc(-c2ccccc2)cs1)C1CCCCC1 | 92.7 | 103.4 | –
CN(C(=O)c1ccccc1)c1nc(-c2ccccc2)cs1 | 39.2 | 123.4 | inhibition at 10 µM (HeLa [2]): 60%; inhibition at 10 µM (MDA-MB-231 [5]): 40%; IC50 (MDA-MB-231 [6]): 0.366 µM
COc1cc(C(=O)/N=c2/scc(-c3ccccc3)n2C)cc(OC)c1OC | 26.5 | 75.4 | –
Nc1nc(-c2ccccc2)cs1 | 86 | 103.6 | –
O=C(Nc1nc(-c2ccccc2)cs1)c1ccco1 | 88 | 98.8 | –
COc1cc(C(=O)Nc2nc(-c3ccccc3)cs2)cc(OC)c1OC | 46.5 | 80.9 | –
Cn1c(-c2ccccc2)cs/c1=N/C(=O)c1ccco1 | 77.6 | 107.3 | –
Cc1ccc(-c2cs/c(=N/C(=O)c3cccs3)n2C)c(C)c1 | 37.1 | 102.3 | –
Cc1ccc(-c2cs/c(=N/C(=O)c3ccccc3)n2C)c(C)c1 | 14.3 | 120.9 | inhibition at 10 µM (HeLa [2]): 80%; inhibition at 10 µM (A549): 80%; Activity (MDA-MB-231 [7]): Active; Activity (HeLa [4]): 85%; inhibition at 10 µM (MDA-MB-231 [8]): 55%; inhibition at 10 µM (MDA-MB-231 [5]): 60%; inhibition (MDA-MB-231 [6]): Dose-dependent effect; IC50 (MDA-MB-231 [6]): 0.176 µM
COc1ccc(C(=O)Nc2nc(-c3ccccc3)cs2)cc1OC | 18.6 | 57.3 | –
COc1cc(OC)c(-c2csc(NC(=O)c3ccccc3)n2)c(OC)c1 | 59.2 | 108.8 | –
O=C(Nc1nc(-c2ccccc2)cs1)c1ccc(Cl)cc1 | 78 | 95 | –

Structure (SMILES) | level, % of control at 10 µM (MDA-MB-231 [1]) [%] | Activity (MDA-MB-231 [3]) [%] | also measured
O=C(Nc1nc(-c2ccccc2)cs1)c1cccnc1 | 80.8 | 102.8 | –
CCCCCCCCCCCC(=O)N(C)c1nc(-c2ccccc2)cs1 | 80 | 111.1 | –
COc1cc(OC)c(-c2cs/c(=N/C(=O)c3ccccc3)n2C)c(OC)c1 | 40.6 | 94 | –
Cc1ccc(-c2csc(NC(=O)c3cccs3)n2)c(C)c1 | 40.9 | 67.5 | –
O=C(Nc1nc(-c2ccccc2)cs1)C1CCCC1 | 68.2 | 99.8 | –
COc1cc(OC)c(-c2csc(N(C)C(=O)c3ccccc3)n2)c(OC)c1 | 91.5 | 110.4 | –
O=C(Nc1nc(-c2ccccc2)cs1)c1cccs1 | 34.5 | 85.9 | inhibition at 10 µM (HeLa [2]): 60%; inhibition at 10 µM (MDA-MB-231 [5]): 40%; IC50 (MDA-MB-231 [6]): 2.49 µM
COc1ccc(C(=O)/N=c2/scc(-c3ccccc3)n2C)cc1OC | 35.9 | 40.9 | –
O=C(Nc1nc(-c2ccccc2)cs1)c1ccncc1 | 32.3 | 95.5 | inhibition at 10 µM (HeLa [2]): 60%; inhibition at 10 µM (MDA-MB-231 [5]): 40%; IC50 (MDA-MB-231 [6]): 2.87 µM
CN(C(=O)C1CCCC1)c1nc(-c2ccccc2)cs1 | 54.3 | 132.4 | –
O=C(Nc1nc(-c2ccccc2)cs1)c1ccc(Br)cc1 | 103 | 98.6 | –
Cn1c(-c2ccccc2)cs/c1=N/C(=O)c1ccc(Br)cc1 | 59.7 | 63.8 | –
Cc1ccc(-c2csc(N)n2)c(C)c1 | 45.5 | 110.9 | –
COc1ccc(C(=O)N(C)c2nc(-c3ccccc3)cs2)cc1OC | 43.5 | 97.1 | –
CCCCCC(=O)Nc1nc(-c2ccccc2)cs1 | 75.2 | 90.7 | –
Cn1c(-c2ccccc2)cs/c1=N/C(=O)c1cccnc1 | 62 | 111.5 | –
CCCCCC(=O)N(C)c1nc(-c2ccccc2)cs1 | 71.4 | 127.5 | –
Cc1ccc(-c2csc(NC(=O)c3ccccc3)n2)c(C)c1 | 33.7 | 85 | inhibition at 10 µM (HeLa [2]): 60%; inhibition at 10 µM (MDA-MB-231 [5]): 40%; IC50 (MDA-MB-231 [6]): 0.839 µM
Cn1c(-c2ccccc2)cs/c1=N/C(=O)c1ccc(Cl)cc1 | 28.1 | 98.2 | inhibition at 10 µM (HeLa [2]): 60%; inhibition at 10 µM (MDA-MB-231 [5]): 40%; IC50 (MDA-MB-231 [6]): 1.12 µM
O=C(Nc1nc(-c2ccccc2)cs1)c1ccccc1 | 31.3 | 105.2 | inhibition at 10 µM (HeLa [2]): 60%; inhibition at 10 µM (MDA-MB-231 [5]): 40%; IC50 (MDA-MB-231 [6]): 1.29 µM
